Source: PMC9989852 (Food and chemical toxicology : an international journal …, 2022)
Several values for one entry are separate records, joined by “and”; a condition that tells them apart may be missing. Identical values can stand only once.

Legend:
[1] = test system: ear pinna; assay: Skin; assay type: in vivo, B6C3F1 mice; details: dermal, 28 days
Method in brief: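 Female B6C3F1 mice (5/group) received 25 μl/ear daily to the dorsal ears in acetone. About 24 h after the last dose, tissues went into RPMI: both auricular dLNs, half spleen and one ear pinna. Single-cell suspensions were acquired on an LSR II, with populations gated per supplemental strategy and FMO gating controls. Results are mean ± SE, n=5, by one-way ANOVA.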

[2] = test system: ear pinna; assay: Ear; assay type: in vivo, B6C3F1 mice; details: dermal, 28 days, mice affected of 5
Method in brief: (§1)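 Female B6C3F1 mice (5/group) received 25 μl/ear on the dorsal ear surfaces daily, with acetone as vehicle. Tissues were formalin-fixed about 24 h after the last dose: liver remainder, half spleen, right kidney and half ear pinna. Sections were paraffin-embedded, cut at 5 μm and stained with H&E. A veterinary pathologist read them per STP guideline and graded 1 (minimal) to 5 (severe) by extent.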

[3] = test system: kidney, spleen; assay: Kidney and spleen histopathology after 28-day dermal exposure; assay type: in vivo, B6C3F1 mice; details: 1.25–5%, 28 days, data not shown
Method in brief: as §1

[4] = PFAS concentration in serum; assay type: in vivo, B6C3F1 mice; details: dermal, 28 days
Method in brief: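 Serum came by cardiac puncture about 24 h after the final daily ear dose (25 μl/ear, acetone vehicle; female B6C3F1 mice). Samples underwent solid-phase extraction and LC/MS/MS. Short-chain analytes were quantified as linear isomer only; the legacy comparator was quantified as linear plus branched. Data are mean ± SE of 4–5 mice, one-way ANOVA with Dunnett's vs vehicle.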

[5] = test system: B6C3F1 mice; assay: Serum chemistries after 28-day dermal exposure; assay type: in vivo; details: 5%, 28 days
Method in brief: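 Female B6C3F1 mice received daily dorsal ear application (25 μl/ear, acetone vehicle). About 24 h after the last dose, blood was taken by cardiac puncture. Serum was separated by centrifugation and stored at −20 °C. ALKP, BUN, glucose and cholesterol were read on a Catalyst DX analyzer. Data are mean ± SE of 4–5 mice, ANOVA with Dunnett's; ALKP was also tested by linear regression (p < 0.05).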

In the case of `O=C(O)C(F)(F)C(F)(F)C(F)(F)C(F)(F)C(F)(F)F` [PFHxA, perfluorohexanoic acid], the “Ear CD4^+ cell number” value ([1]; 1.25%) is reported as 2.40 ± 0.36 × 10^3, the “Ear CD4^+ frequency” value ([1]; 1.25%) is reported as 3.34 ± 0.09% and the “Ear CD8^+ cell number” value ([1]; 1.25%) is reported as 3.38 ± 2.57 × 10^2. For the same molecule, the “Ear CD8^+ frequency” value ([1]; 1.25%) was 0.48 ± 0.37%, the “Ear CD45^+ cell number” value ([1]; 1.25%) was 7.21 ± 1.13 × 10^4 and the “Ear CD45^+ frequency” value ([1]; 1.25%) was 8.51 ± 0.85%. The “Ear CD lib- F4/80+ DCs cell number” value ([1]; 1.25%) was 5.74 ± 0.72 × 10^2, the “Ear CDllb + F4/80+ DCs cell number” value ([1]; 1.25%) was 22.30 ± 3.03 × 10^2 and the “Ear CDllb- F4/80+ DCs frequency” value ([1]; 1.25%) was 0.87 ± 0.14%. For the same molecule, the “Ear CDllb- F4/80-DCs cell number” value ([1]; 1.25%) was 1.47 ± 0.24 × 10^3, the “Ear CDllb- F4/80-DCs frequency” value ([1]; 1.25%) was 2.05 ± 0.05 % and the “Ear Dendritic Cells cell number” value ([1]; 1.25%) was 4.99 ± 0.68 × 10^3. The “Ear Dendritic Cells frequency” value ([1]; 1.25%) was 7.09 ± 0.33%, the “Ear Eosinophils cell number” value ([1]; 1.25%) was 2.77 ± 0.56 × 10^3 and the “Ear Eosinophils frequency” value ([1]; 1.25%) was 3.82 ± 0.34%. The “Ear NK cell number” value ([1]; 1.25%) was 4.76 ± 0.96 × 10^2, the “Ear NK frequency” value ([1]; 1.25%) was 0.66 ± 0.07% and the “Ear Neutrophils cell number” value ([1]; 1.25%) was 1.18 ± 0.22 × 10^2. The “Ear Neutrophils frequency” value ([1]; 1.25%) was 0.17 ± 0.02%, the “Ear Total Cellularity” value ([1]; 1.25%) was 0.83 ± 0.09 × 10^6 and the “Ear CD4^+ cell number” value ([1]; 2.5%) was 5.01 ± 0.60 × 10^3. The “Ear CD4^+ frequency” value ([1]; 2.5%) was 5.05 ± 0.25 %, the “Ear CD8^+ cell number” value ([1]; 2.5%) was 1.91 ± 0.23 × 10^2 and the “Ear CD8^+ frequency” value ([1]; 2.5%) was 0.19 ± 0.02%. The “Ear CD45^+ cell number” value ([1]; 2.5%) was 9.82 ± 0.79 × 10^4, the “Ear CD45^+ frequency” value ([1]; 2.5%) was 10.91 ± 1.00 % and the “Ear CD lib- F4/80+ DCs cell number” value ([1]; 2.5%) was 6.58 ± 0.67 × 10^2. The “Ear CDllb + F4/80+ DCs cell number” value ([1]; 2.5%) was 35.80 ± 2.66 × 10^2, the “Ear CDllb- F4/80+ DCs frequency” value ([1]; 2.5%) was 0.67 ± 0.05% and the “Ear CDllb- F4/80-DCs cell number” value ([1]; 2.5%) was 2.82 ± 0.24 × 10^3. The “Ear CDllb- F4/80-DCs frequency” value ([1]; 2.5%) was 2.89 ± 0.19%, the “Ear Dendritic Cells cell number” value ([1]; 2.5%) was 9.09 ± 0.72 × 10^3 and the “Ear Dendritic Cells frequency” value ([1]; 2.5%) was 9.30 ± 0.47%. The “Ear Eosinophils frequency” value ([1]; 2.5%) was 7.59 ± 0.65 %, the “Ear NK cell number” value ([1]; 2.5%) was 6.45 ± 0.60 × 10^2 and the “Ear NK frequency” value ([1]; 2.5%) was 0.66 ± 0.04%. For the same molecule, the “Ear Neutrophils cell number” value ([1]; 2.5%) was 4.94 ± 1.24 × 10^2, the “Ear Neutrophils frequency” value ([1]; 2.5%) was 0.51 ± 0.13% and the “Ear Total Cellularity” value ([1]; 2.5%) was 0.91 ± 0.05 × 10^6. The “Ear CD4^+ cell number” value ([1]; 5%) was 6.11 ± 1.17 × 10^3, the “Ear CD4^+ frequency” value ([1]; 5%) was 5.29 ± 0.32 % and the “Ear CD8^+ cell number” value ([1]; 5%) was 2.15 ± 0.46 × 10^2. For the same molecule, the “Ear CD8^+ frequency” value ([1]; 5%) was 0.20 ± 0.04%, the “Ear CD45^+ cell number” value ([1]; 5%) was 11.50 ± 2.03 × 10^4 and the “Ear CD45^+ frequency” value ([1]; 5%) was 11.22 ± 1.00 %. The “Ear CD lib- F4/80+ DCs cell number” value ([1]; 5%) was 4.22 ± 0.49 × 10^2, the “Ear CDllb + F4/80+ DCs cell number” value ([1]; 5%) was 48.30 ± 7.74 × 10^2 and the “Ear CDllb- F4/80+ DCs frequency” value ([1]; 5%) was 0.39 ± 0.03 %. The “Ear CDllb- F4/80-DCs cell number” value ([1]; 5%) was 2.90 ± 0.54 × 10^3, the “Ear CDllb- F4/80-DCs frequency” value ([1]; 5%) was 2.51 ± 0.14% and the “Ear Dendritic Cells cell number” value ([1]; 5%) was 10.10 ± 1.77 × 10^3. For the same molecule, the “Ear Dendritic Cells frequency” value ([1]; 5%) was 8.88 ± 0.39%, the “Ear Eosinophils cell number” value ([1]; 5%) was 9.87 ± 1.78 × 10^3 and the “Ear Eosinophils frequency” value ([1]; 5%) was 8.60 ± 0.38 %. For the same molecule, the “Ear NK cell number” value ([1]; 5%) was 9.94 ± 2.21 × 10^2, the “Ear NK frequency” value ([1]; 5%) was 0.85 ± 0.09 % and the “Ear Neutrophils frequency” value ([1]; 5%) was 1.13 ± 0.23 %. The “Ear Total Cellularity” value ([1]; 5%) was 0.99 ± 0.11 × 10^6, the “Ear: Degeneration/regeneration, cartilage, focal, Mild (incidence)” value (“Ear: Degeneration/regeneration” for short) ([2]; 1.25%) was 0 and the “Ear: Fibrosis, dermis, focal, Minimal (incidence)” value (shortened to “Ear: Fibrosis, dermis, focal”) ([2]; 1.25%) was 0. The “Ear: Hyperkeratosis, epidermis, focal, Mild (incidence)” value (“Ear: Hyperkeratosis … Mild (incidence)” below) ([2]; 1.25%) was 0, the “Ear: Hyperkeratosis, epidermis, focal, Minimal (incidence)” value ([2]; 1.25%) was 1 and the “Ear: Hyperplasia, epidermis, focal, Mild (incidence)” value (“Ear: Hyperplasia … Mild (incidence)” below) ([2]; 1.25%) was 0. The “Ear: Hyperplasia, epidermis, focal, Minimal (incidence)” value (“Ear: Hyperplasia … Minimal (incidence)” for short) ([2]; 1.25%) was 5/5 and 5, the “Ear: Inflammation, mixed cell, dermis, Minimal (incidence)” value (“Ear: Inflammation, mixed cell, dermis” for short) ([2]; 1.25%) was 0 and the “Ear: Inflammation, mononuclear cell, dermis, Minimal (incidence)” value (“Ear: Inflammation, mononuclear cell” below) ([2]; 1.25%) was 0. The “Ear: Necrosis, epidermis, multifocal, Minimal (incidence)” value (“Ear: Necrosis, epidermis, multifocal” for short) ([2]; 1.25%) was 0, the “Ear: Degeneration/regeneration” value ([2]; 2.5%) was 0 and the “Ear: Fibrosis, dermis, focal” value ([2]; 2.5%) was 0. For the same molecule, the “Ear: Hyperkeratosis … Mild (incidence)” value ([2]; 2.5%) was 0, the “Ear: Hyperkeratosis, epidermis, focal, Minimal (incidence)” value ([2]; 2.5%) was 4/5 and 4 and the “Ear: Hyperplasia … Mild (incidence)” value ([2]; 2.5%) was 0. For the same molecule, the “Ear: Hyperplasia … Minimal (incidence)” value ([2]; 2.5%) was 5/5 and 5, the “Ear: Inflammation, mixed cell, dermis” value ([2]; 2.5%) was 0 and the “Ear: Inflammation, mononuclear cell” value ([2]; 2.5%) was 0. The “Ear: Necrosis, epidermis, multifocal” value ([2]; 2.5%) was 0, the “Ear: Degeneration/regeneration” value ([2]; 5%) was 1 and the “Ear: Fibrosis, dermis, focal” value ([2]; 5%) was 5/5 and 5. The “Ear: Hyperkeratosis … Mild (incidence)” value ([2]; 5%) was 3/5 and 3, the “Ear: Hyperkeratosis, epidermis, focal, Minimal (incidence)” value ([2]; 5%) was 2/5 and 2 and the “Ear: Hyperplasia … Mild (incidence)” value ([2]; 5%) was 4/5 and 4. For the same molecule, the “Ear: Hyperplasia … Minimal (incidence)” value ([2]; 5%) was 1, the “Ear: Inflammation, mixed cell, dermis” value ([2]; 5%) was 4/5 and 4 and the “Ear: Inflammation, mononuclear cell” value ([2]; 5%) was 0. The “Ear: Necrosis, epidermis, multifocal” value ([2]; 5%) was 0, the “microscopic observations in the kidney or the spleen” value [3] was “No PFPeA, PFHxA, or PFHpA-related microscopic observations” and the “PFAS serum concentration vs vehicle” value ([4]; 2.5%) was “significant increase”. For the same molecule, the “PFAS serum concentration vs vehicle” value ([4]; 5%) was “significant increase” and the “serum glucose, increase compared to vehicle control” value [5] was 27%.
